T cruzi growth-1: T. cruzi proliferation inhibition; T. cruzi beta-gal in NIH3T3, GalScreen luminescence, 90 h; inhibition, % at 8.34 µM; 77,000 tested, 5.9% active; AID 624255;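 active = mean inhibition above about 93%, with at least 55% of replicates each passing it, limit read from the data, passing the limit was not always enough; inconclusive = only one of those two conditions holds; inactive = neither condition holds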
Pf Dd2 inh: inhibitors of Plasmodium falciparum Dd2 growth. P. falciparum Dd2 growth, SYBR Green, 72 h; active compounds read low. 94,000 tested, 2.3% active. activity change, % at 10 µM; in the data active = activity change below about -80%; inconclusive = no clear call, values can overlap the other calls
IDH1 mut inh: blocks human IDH1 R132H reductase activity. O75874. diaphorase/resazurin fluorescence, 60 min. inhibition, % at 10 µM. 70,000 tested, 0.18% active. AID 624101; in the data active = inhibition above about 34%; inconclusive = no clear call, values can overlap the other calls; inactive = below about 11%
Target sequence (O75874 whole entry R132H): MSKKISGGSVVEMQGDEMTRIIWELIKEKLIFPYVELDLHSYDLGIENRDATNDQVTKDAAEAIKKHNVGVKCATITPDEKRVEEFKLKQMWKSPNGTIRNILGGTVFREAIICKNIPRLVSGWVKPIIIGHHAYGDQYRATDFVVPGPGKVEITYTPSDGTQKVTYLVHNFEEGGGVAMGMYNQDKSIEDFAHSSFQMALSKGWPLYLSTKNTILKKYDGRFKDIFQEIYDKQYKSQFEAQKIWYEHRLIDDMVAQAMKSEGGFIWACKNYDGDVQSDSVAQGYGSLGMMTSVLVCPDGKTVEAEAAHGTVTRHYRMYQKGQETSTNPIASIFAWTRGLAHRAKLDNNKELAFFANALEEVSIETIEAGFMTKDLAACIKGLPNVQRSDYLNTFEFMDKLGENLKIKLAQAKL
KDM4C inh: blocks human GASC-1 (KDM4C) demethylase activity; GST-KDM4C 2-372, H3K9me3 peptide, LANCE TR-FRET; Q9H3R0; inhibition, % at 12.5 µM; 96,000 tested, 0.15% active;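 active = mean replicate inhibition above about 25%, with at least 55% of replicates also reaching it, limit read from the data, passing the limit was not always enough; inconclusive = only one of those two conditions met; inactive = neither condition met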
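Test system: N-terminal GST-fused human GASC-1 (KDM4C) fragment, residues 2-372; quantity: GASC-1 enzyme at 10 nM final in reaction; dosing: single dose; schedule: 30 min demethylation and 1 h detection at room temperature; signal: LANCE TR-FRET, excitation 340 nm, emissions 618 and 671 nm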
T cruzi growth-2: blocks T. cruzi growth in NIH3T3 host cells; shares compounds with T cruzi growth-1; T. cruzi beta-gal in NIH3T3, GalScreen luminescence, 90 h; inhibition, % at 8.35 µM; 5,600 tested, 72% active; AID 651739;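 active = mean replicate inhibition above about 95% and at least 55% of replicates individually reaching it, limit read from the data; inconclusive = only one of the two criteria is met; inactive = neither criterion is met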
T cruzi growth-3: blocks T. cruzi growth in NIH3T3 host cells; shares compounds with T cruzi growth-1; T. cruzi beta-gal in NIH3T3, GalScreen luminescence, 90 h; inhibition, % at 2.09 µM; 5,600 tested, 21% active; AID 651740;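 active = mean inhibition above about 95%, with at least 55% of replicates also reaching it, limit read from the data; inconclusive = meets just one of the two conditions; inactive = meets neither condition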
3T3 cytotox: kills mouse NIH/3T3 fibroblasts. shares compounds with T cruzi growth-1. NIH/3T3 viability, CellTiter-Glo ATP luminescence, 90 h. cytotoxicity (signal decrease), % at 8.35 µM. 5,600 tested, 14% active. AID 651742;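 active = mean signal decrease across replicates above about 35% based on untreated-well scatter, with enough replicates individually passing, limit read from the data; inconclusive = no rule stated though some were filed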
NIH3T3 tox 2: kills mouse NIH/3T3 fibroblasts | NIH/3T3 viability, CellTiter-Glo ATP luminescence, 90 h | 5,600 tested, 56% active | inhibition, % at 24.9 µM | shares compounds with T cruzi growth-1;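 active = mean loss of cell viability signal at or above a set limit, and enough replicates individually reaching it; inconclusive = meets only the mean limit or only the replicate share; inactive = meets neither condition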
Hits are given with their value; n = inactive; u = inconclusive; x = not tested or not shown; + = active, no number; ! = not confirmed by another sample. Rows were chosen to be rich in hits. Some 5.8% of all compounds tested hit in one or more screens of this group.

SMILES	T cruzi growth-1	Pf Dd2 inh	IDH1 mut inh	KDM4C inh	T cruzi growth-2	T cruzi growth-3	3T3 cytotox	NIH3T3 tox 2
OC[C@H]1[C@H](c2ccc(C#CC3(O)CCCC3)cc2)[C@@H]2CN(Cc3cccnc3)CCCCN12	108.0	n	x	n	98.2	n	n	n
COc1cccc(-c2ccc3c(c2)[C@H]2[C@H](CCN2S(=O)(=O)c2ccccc2OC)[C@H](CO)N3)c1	u	n	x	n	102.2	n	n	n
COc1cccc(-c2ccc3c(c2)[C@@H]2[C@@H](CCN2C(=O)Cc2ccncc2)[C@@H](CO)N3)c1	u	n	x	n	101	n	n	n
C[C@H]1CN([C@@H](C)CO)C(=O)CCCn2cc(nn2)CO[C@@H]1CN(C)Cc1ccc(Cl)c(Cl)c1	n	n	n	n	x	x	x	x
O=C(CN1CCOCC1)N1CCCCN2[C@H](CO)[C@H](c3ccc(C#Cc4ccccc4F)cc3)[C@@H]2C1	106	n	x	n	101	n	45	76
CC(=O)N(C)C[C@H]1Oc2cc(C#CCN(C)C)ccc2S(=O)(=O)N([C@H](C)CO)C[C@@H]1C	u	n	n	n	u	n	n	n
Cc1ccc(-c2ccc3c(c2)O[C@@H](CN(C)Cc2ccncc2)[C@@H](C)CN([C@H](C)CO)S3(=O)=O)cc1	122.9	n	n	n	96.9	101.1	n	94.3
COC(=O)C[C@H]1CC[C@H]2[C@H](COc3ccc(NC(=O)Nc4cccc(Cl)c4)cc3C(=O)N2C)O1	101	n	x	n	103	u	u	46
N#C[C@H]1[C@@H](c2ccc(C#CC3(O)CCCC3)cc2)[C@H](CO)N1C(=O)C1CCC1	99	n	x	n	104	n	n	69
COc1ccccc1-n1c(SCC(=O)c2ccc(Cl)cc2)nc2ccccc2c1=O	x	x	n	x	x	x	x	x
Cc1ccc(S(=O)(=O)N(C)C[C@H]2OCCCC[C@H](C)Oc3ccc(NC(=O)c4ccccc4)cc3C(=O)N([C@@H](C)CO)C[C@@H]2C)cc1	104	-82	n	n	106	n	n	n
Cc1ccc(OCC(=O)Nc2ccccc2N2CCN(S(C)(=O)=O)CC2)cc1	x	x	n	x	x	x	x	x
COCC(=O)Nc1ccc2c(c1)C(=O)N(C)[C@H]1CC[C@H](CC(=O)Nc3ccccc3OC)O[C@@H]1CO2	111.6	n	x	x	u	n	n	n
COc1ccc(C(=O)O)cc1NC(=S)NC(=O)COc1ccc(Br)cc1	x	x	n	x	x	x	x	x
C[C@@H]1CN([C@@H](C)CO)C(=O)Cc2cc(NS(=O)(=O)c3cccs3)ccc2O[C@H]1CN(C)Cc1ccc(C(=O)Nc2ccccc2N)cc1	n	n	n	n	x	x	x	x
C[C@H](CO)N1C[C@H](C)[C@H](CN(C)C(=O)Nc2ccc3c(c2)OCO3)Oc2ncc(C#Cc3ccc(C(F)(F)F)cc3)cc2C1=O	u	n	n	n	100.3	u	n	106.0
COC1OC(OC)C(O)(CC[C@@]2(O)[C@H](C)C[C@@H](O)C3[C@@](C)(CO)CCC[C@]32C)C1O (stereo not given in full)	x	x	n	x	x	x	x	x
C[C@H]1CN([C@@H](C)CO)S(=O)(=O)c2ccc(C#CC(C)(C)O)cc2O[C@H]1CN(C)Cc1ccc(-c2ccccc2)cc1	124	n	x	n	96	113	114	105
CN(C)c1ccc2c(c1)[C@@H]1C[C@@H](CC(=O)NCc3cc(F)ccc3F)O[C@@H](CO)[C@@H]1O2	+	-87.0	n	n	n	n	n	n
N#C[C@@H]1[C@H](c2ccc(C#CC3CCCC3)cc2)[C@@H](CO)N1C(=O)c1cccc(F)c1	x	n	x	n	x	x	x	x
C[C@@H]1CCCCO[C@@H](CN(C)C(=O)NC2CCCCC2)[C@@H](C)CN([C@@H](C)CO)C(=O)c2cc(NS(=O)(=O)c3ccc(Cl)cc3)ccc2O1	99	n	n	n	103	n	n	n
OC[C@H]1Nc2ccc(C#Cc3ccc(F)cc3)cc2[C@@H]2[C@H]1CCN2Cc1ccc2c(c1)OCO2	u	n	x	n	103	97	40	104
C[C@@H]1CN([C@@H](C)CO)C(=O)c2cc(C#Cc3cccc(F)c3)cnc2O[C@H]1CN(C)C(=O)C1CCCCC1	117.1!	n	n	n	104.5	n	n	92.0
C[C@@H]1CCCCO[C@@H](CN(C)Cc2ccc(Cl)c(Cl)c2)[C@H](C)CN([C@@H](C)CO)C(=O)c2cc(NC(=O)Cc3ccccc3)ccc2O1	n	n	n	n	x	x	x	x
COc1ccc2c3c(n(C)c2c1)[C@@H](CO)NCC31CN(S(=O)(=O)c2cccc(F)c2)C1	x	n	x	x	x	x	x	x
SMILES	T cruzi growth-1	Pf Dd2 inh	IDH1 mut inh	KDM4C inh	T cruzi growth-2	T cruzi growth-3	3T3 cytotox	NIH3T3 tox 2
COc1ccccc1NC(=O)CCCC(=O)O	x	x	n	x	x	x	x	x
N#C[C@@H]1[C@H](c2ccc(C3=CCCCC3)cc2)[C@@H](CO)N1S(=O)(=O)c1cccc(F)c1	98	n	x	n	u	n	n	104
Cc1cccc(-c2ccc([C@@H]3[C@@H](CO)N4CCCCN(C(=O)c5ccncc5)C[C@H]34)cc2)c1	n	n	x	n	x	x	x	x
Cc1noc(C)c1S(=O)(=O)Nc1cccc2c1O[C@H](CN(C)Cc1ccc(-c3ccccc3)cc1)[C@H](C)CN([C@H](C)CO)C2=O	108	n	n	n	n	n	n	n
Cc1ccc(NC(=O)CNS(=O)(=O)c2ccccc2)cc1Cl	x	x	n	x	x	x	x	x
C[C@@H]1CN([C@H](C)CO)C(=O)c2cc(NC(=O)Nc3ccc(F)cc3)ccc2O[C@@H](C)CCCCO[C@@H]1CN(C)Cc1ccc(C(F)(F)F)cc1	100.1	-82.2	n	n	n	114.4	n	n
COc1cccc(CN2CCCCN3[C@H](C2)[C@@H](c2ccc(-c4cccnc4)cc2)[C@@H]3CO)c1	n	n	x	n	x	x	x	x
C[C@@H]1CN([C@H](C)CO)C(=O)c2cc(NC(=O)c3ccncc3)ccc2O[C@@H](C)CCCCO[C@@H]1CN(C)S(=O)(=O)c1ccc(Cl)cc1	u	u	x	n	95.2	n	n	n
CN1C(=O)c2cc(NC(=O)c3cnccn3)ccc2OC[C@H]2O[C@@H](CC(=O)N[C@H]3CCN(Cc4ccccc4)C3)CC[C@H]21	114.4	u	x	n	104.1	103.3	n	n
COc1ccccc1-c1cnc2c(c1)C(=O)N([C@@H](C)CO)C[C@@H](C)[C@@H](CN(C)Cc1cccc(F)c1)O2	u	n	n	n	n	n	n	52
CCc1cccc(C)c1NC(=O)CSc1nc2ccccc2c(=O)n1-c1cccc2ccccc12	x	x	n	x	x	x	x	x
